Screens: PubChem BioAssay, The Scripps Research Institute Molecular Screening Center
Shown are actives, neighbours in structure and some others; about 4.3% of the full set was active somewhere.
STAT3 act = increases IL-6 driven STAT3 reporter signal; U3A cells, IL-6 STAT3-luciferase reporter, luminescence; 100% = signal with IL-6 EC80 alone; activation (% of control), % at 5.6 µM; actives 0.91% (n = 190,000);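 active means activation above the screen-wide mean of compound activation plus 3 SD, cut at about 130% in these data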;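 further: 0% = background luminescence of wells with medium and substrate only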
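Test system: Human STAT1-deficient U3A cells with stable STAT3-luciferase reporter | Also added: Interleukin-6, 33 ng/mL | Timing: Compound pre-incubation 1 h before IL-6, then 6 h stimulation at 37 °C | Technique: Luciferase reporter luminescence | Read-out: Percent of IL-6-only median luminescence | Benchmarks: IL-6-only wells as 100% reference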
STAT1 inh = reduces IFN-gamma driven STAT1 reporter signal | actives 0.35% (n = 200,000) | inhibition, % at 5.5 µM | NIH 3T3 STAT1-luciferase reporter, luminescence;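 active means inhibition above a set limit, the mean inhibition across all tested compounds plus 3 SD, cut at about 34% in these data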;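 further: 0% = IFN-gamma with DMSO and 100% = IFN-gamma with 300 µM nifuroxazide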
STAT3 inh-1 = inhibitors of IL-6 induced STAT3 signaling. actives 0.89% (n = 190,000). U3A cells, IL-6 STAT3-luciferase reporter, luminescence; host cell line lacks STAT1. inhibition, % at 5.5 µM. AID 862;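 active means inhibition above the mean inhibition across all screened compounds plus 3 SD, cut at about 44% in these data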;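 further: 0% = DMSO only wells and 100% = 100 µM nifuroxazide control wells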
STAT1 activator = activators of IFN-gamma induced STAT1 signaling; NIH 3T3 STAT1-luciferase reporter, luminescence; 100% = IFN-gamma alone, no compound; activation (% of control), % at 5.5 µM; actives 2.6% (n = 200,000); AID 932;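 active means activation above the screen-wide mean activation plus 3 SD, cut at about 130% in these data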;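 further: raw ratio to IFN-gamma control signal so 100% means no change and 0% no light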
STAT3 inh-2 = STAT3 inhibition, confirmation assay; shares compounds with STAT3 inh-1; U3A cells, IL-6 STAT3 luciferase reporter, luminescence; cell line lacks STAT1; inhibition, % at 5.7 µM; actives 45% (n = 1,200);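 active means inhibition above the hit cutoff computed for the primary STAT3 screen, cut at about 44% in these data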;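 further: 0% = IL-6 plus DMSO and 100% = IL-6 plus nifuroxazide control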
NFkB inh 2 = inhibits NF-kappaB, counter-screen to STAT3 inhibitors; shares compounds with STAT3 inh-1; HEK293T NF-kB luciferase reporter, TNF-alpha induced; inhibition, % at 5.7 µM; AID 1308; actives 36% (n = 1,200);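 active means inhibition above the mean of solvent-only control wells plus 3 SD, cutoff set per campaign, cut at about 13% in these data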;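 further: 0% = TNF-alpha with DMSO and 100% = TNF-alpha with MG high control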
STAT1 inh 2 = counter-screen for STAT3 inhibitors: STAT1 inhibition | shares compounds with STAT3 inh-1 | NIH 3T3 STAT1-luciferase reporter, IFN-gamma induced, luminescence | inhibition, % at 5.7 µM | actives 27% (n = 1,200) | AID 1317;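 active means inhibition above the mean plus 3 SD of solvent-only control wells, limit set per screening run, cut at about 16% in these data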;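 further: 0% = DMSO with IFN-gamma and 100% = nifuroxazide control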
* marks the source's active call; other numbers are inactive results; . = not tested or not shown.

SMILES	STAT3 act	STAT1 inh	STAT3 inh-1	STAT1 activator	STAT3 inh-2	NFkB inh 2	STAT1 inh 2
Cc1ccc(COC(=O)c2nn(C)c(=O)c3ccccc23)cc1	60	20	52*	81	47*	17*	21*
CCC(=O)Nc1ccc2c(c1)C(=O)N(C)C2=O	90	1	10	99	.	.	.
CS(=O)(=O)Nc1cccc(C2=NN(S(C)(=O)=O)C(c3ccccc3)C2)c1 (stereo unspecified)	94	2	16	96	.	.	.
CCOCCn1c(CN(Cc2ccccc2)Cc2ccccc2)nc2c1c(=O)n(C)c(=O)n2C	97	9	12	92	.	.	.
Brc1ccc(-c2nc(-c3ccccn3)no2)o1	41	36*	75*	67	33	-4	-48
O=C(Cn1ccc(C(F)(F)F)n1)N/N=C/c1ccc2c(c1)OCO2	104	-7	-6	106	.	.	.
CCSc1nnc(NC(=O)Cc2cc(OC)c(OC)c(OC)c2)s1	95	-2	13	102	.	.	.
COc1ccc(OC)c(NC(=O)CSc2ncnc3c2cnn3-c2ccccc2Cl)c1	35	31	79*	76	81*	31*	26*
CC(C)N(Cc1ccccc1)CC(O)COc1ccc(S(=O)(=O)N2CCOCC2)cc1Cl (stereo unspecified)	103	1	-2	97	.	.	.
COc1ccc(C(=O)Nc2cccc(-c3cc4ccccc4oc3=O)c2)cc1[N+](=O)[O-]	97	0	8	100	.	.	.
CCc1ccc(NC(=O)c2cc(C)on2)cc1	63	-17	49*	115	12	-34	-87
O=C(Nc1ccc2c(c1)C(=O)N(CC1CCCO1)C2=O)c1ccc(Cl)c(Cl)c1 (stereo unspecified)	41	-11	72*	110	62*	14*	-16
Fc1ccc(CSc2nc3ncccc3[nH]2)cc1	91	-3	19	103	.	.	.
O=C(Nc1ccc(S(=O)(=O)N2CCCC2)cc1)c1ccc(CN2CCOCC2)cc1	50	5	65*	95	52*	15*	13
Cc1ccc(-n2nnnc2SCn2nnc3ccccc3c2=O)c(C)c1	58	21	53*	81	53*	5	15
Cc1ccccc1NC(=O)c1cnc(Nc2nc3ccccc3s2)nc1C	96	2	6	98	.	.	.
CNc1nc(C23CC4CC(CC(C4)C2)C3)cs1	81	1	31	98	.	.	.
C/C(N)=C(/C#N)C(=O)CSc1nc2scc(-c3ccccc3)c2c(=O)n1C	98	3	8	99	.	.	.
COc1cccc(/C=N/NC(=O)C(=O)N/N=C/c2cccc(OC)c2O)c1O	103	-4	3	104	.	.	.
S=C(NCCc1ccccc1)Nc1cccc2cnccc12	44	26	68*	76	73*	25*	23*
O=C(Nc1nnc(-c2ccco2)s1)c1ccccc1	64	-28	47*	125	13	-29	-100
CC1(C)CC(O)C(C(O)c2cccc([N+](=O)[O-])c2)C(C)(C)N1 (stereo unspecified)	102	-2	1	102	.	.	.
Cc1cc(=O)oc2c(C(=O)/C=C\c3cccs3)c(O)ccc12	117	-13	-15	112	.	.	.
CC(C)(C)c1ccc(NC(=O)COc2ccc(-n3ccnc3)cc2)cc1	77	-10	30	110	.	.	.
Cc1ccc(S(=O)(=O)c2ccc(Oc3cccc(C)c3)cc2)cc1	108	-3	2	103	.	.	.
SMILES	STAT3 act	STAT1 inh	STAT3 inh-1	STAT1 activator	STAT3 inh-2	NFkB inh 2	STAT1 inh 2
CC(C)OCCCNC(=O)C(NS(=O)(=O)c1ccc2c(c1)c(=O)n(C)c(=O)n2C)c1ccccc1 (stereo unspecified)	102	-1	0	101	.	.	.
O=C(OCCN1C(=O)c2cccc3c(N4CCOCC4)ccc(c23)C1=O)c1ccccc1Cl	63	10	44*	91	47*	16*	12
CCN(CC)c1ccc(Nc2nc(N3CCOCC3)c3ccccc3n2)cc1	61	20	49*	81	41	9	15
COCCN(Cc1ccccc1)C(=O)c1c(C)nn(-c2ccccc2)c1C	100	3	7	95	.	.	.
CCCOC(=O)c1ccc(NC(=O)COC)cc1	103	-10	-2	112	.	.	.
CC(=O)Nc1ccc(SCC(=O)c2cc(C)n(-c3ccccc3)c2C)cc1	61	-45	44*	141*	13	-46	-118
CCOC(=O)c1cnc(SCc2ccc(C(C)(C)C)cc2)nc1N	97	-1	5	101	.	.	.
CCCCCCC(=O)NNC(=O)c1c(O)c2ccccc2n(CCC)c1=O	99	3	6	97	.	.	.
O=C(c1cc(-c2ccc(Cl)cc2Cl)on1)N1CCOCC1	60	2	50*	99	22	-11	-89
O=C(CSc1ccc2c(c1)OCCO2)NC(=O)Cc1ccccc1	102	-9	-1	108	.	.	.
Cc1nc(-c2ccc(NC(=O)/C=C\C(=O)O)cc2)cs1	90	-2	14	100	.	.	.
NS(=O)(=O)c1ccc(CCn2c(=S)[nH]c3ccc(F)cc3c2=O)cc1	86	2	18	98	.	.	.
CC(=O)Nc1ccc(S(=O)(=O)NNC(=O)c2cccc(Cl)c2)cc1	89	2	18	100	.	.	.
Cc1ccc(SCc2cn3c(C)csc3n2)cc1	55	-28	54*	126	22	-21	-70
O=C(CSC(=S)N1CCCCC1)c1ccccc1	47	28	65*	73	22	3	-71
COc1cc(C(=O)NCC(=O)OCCN2C(=O)c3ccccc3C2=O)cc(OC)c1OC	100	-4	9	102	.	.	.
O=C(CCc1ccc(S(=O)(=O)NCc2ccccc2)cc1)NCC1CCCO1 (stereo unspecified)	94	-6	10	105	.	.	.
Clc1ncccc1-c1nc2ccccc2s1	100	-26	2	124	.	.	.
CN(/N=C/c1ccc(O)cc1O)c1nc(-c2ccccc2)cc(-c2ccccc2)n1	90	-4	11	103	.	.	.
COCCn1c(C)cc(C(=O)COC(=O)c2ccc[nH]c2=O)c1C	59	28	48*	75	2	-4	-14
COc1ccc(C2OC(=O)CC2C(=O)NCc2ccc(Cl)cc2)cc1OC (stereo unspecified)	115	-15	-12	116	.	.	.
COc1cc(/C=N/NC(=O)c2cn(-c3cccc(C)n3)cn2)ccc1O	95	-5	8	104	.	.	.
Cc1cc(/C=N/NC(=O)c2cccs2)c(C)n1-c1ccccc1	46	21	68*	81	12	27*	-79
CC(C)c1ccc(NC(=O)c2csnn2)cc1	64	-50	45*	146*	8	-21	-79
COc1ccc(NC(=O)c2ccc(-c3ccc(C)c4ccccc34)o2)cc1	92	1	7	99	.	.	.
N=c1c2c(n(Cc3ccc(Cl)c(Cl)c3)c3c1CCC3)CCCC2	53	28	61*	75	24	9	25*
